Measurements pooled from the literature.
Target: G protein-coupled receptor kinase 6 (GRK6, Homo sapiens, UniProt P43250)

| SMILES | assay | setting | quantity | value |
| --- | --- | --- | --- | --- |
| Cc1ccc(Nc2nccc(N(C)c3ccc4c(C)n(C)nc4c3)n2)cc1S(N)(=O)=O | enzyme activity, inhibitor | 10 µM | inhibition | 2% |
| CCN(CC)c1ccc(C2=NNC(=O)CC2C)cc1[N+](=O)[O-] (stereo not drawn) | enzyme activity, inhibitor | 10 µM | remaining activity | 105% |
| Cc1ccc(NC(=O)c2ccc(C)c(C(F)(F)F)c2)cc1C#Cc1nn(C2CCC(O)CC2)c2ncnc(N)c12 (stereo not drawn) | cell-free assay | 10 µM | remaining signal | 100% |
| CN1CC(Oc2cnc(C#N)cc2-c2ccn3nc(NC(=O)C4CC4)cc3c2)C1 | enzyme activity, inhibitor | 1 µM | inhibition | 9% |
| CNC(=O)c1cc(Oc2ccc(NC(=O)Nc3ccc(Cl)c(C(F)(F)F)c3)cc2)ccn1 | enzyme activity, inhibitor | 0.3 µM | inhibition | 2% |
| N#CCCc1ccc2c(c1)-c1[nH]c3ccc([N+](=O)[O-])cc3c1CC(=O)N2 | cell-free assay | 0.5 µM | remaining signal | 91.5% |
| COc1cc2ncnc(Nc3ccc(Oc4ccccc4)cc3C)c2cc1OC | enzyme activity, inhibitor | 1 µM | inhibition | 0% |
| CC(C)(C)c1nc(-c2cccc(NS(=O)(=O)c3c(F)cccc3F)c2F)c(-c2ccnc(N)n2)s1 | enzyme activity, inhibitor, radiometric | 1 µM | remaining activity | 79% |
| Cc1ccc(C(=O)NCc2ccsc2)cc1C#Cc1cn(C(C)C)c2ncnc(N)c12 | enzyme activity, inhibitor | 1 µM | activity vs control | 109% |
| O=C(Nc1cnn(-c2csc(C(=O)NC3COC3)c2)c1)Nc1ccccc1Cl | enzyme activity, inhibitor | 5 µM | remaining activity | 97.9% |
| CCN(CC)CCNC(=O)c1c(C)[nH]c(/C=C2\C(=O)Nc3ccc(F)cc32)c1C | enzyme activity, inhibitor | 10 µM | inhibition | 73% |
| Cc1cnc(NC2CCOCC2)nc1-n1cnc(C(=O)NC(CN)c2cc(F)cc(Cl)c2)c1 (stereo not drawn) | enzyme activity, inhibitor, radiometric | 1 µM | remaining activity | 81% |
